How the values were obtained:
[1] = target: Macrophage metalloelastase (Homo sapiens) (UniProt P39900); experiment: Inhibition recombinant MMP12 at 100 uM; set-up: scale not given: the % may be the effect or the level left
Outline: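 Recombinant MMP-12 was expressed directly in active form, with no zymogen activation step. Active concentration was determined by recombinant N-TIMP-1 titration, with Knight fSSP or NFF-3 as substrate.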

[2] = target: Stromelysin-1 (Homo sapiens) (UniProt P08254); experiment: Inhibition recombinant MMP3 at 100 uM; set-up: scale not given: the % may be the effect or the level left
Chain of Stromelysin-1 (Homo sapiens) (P08254 100-477 limits assumed): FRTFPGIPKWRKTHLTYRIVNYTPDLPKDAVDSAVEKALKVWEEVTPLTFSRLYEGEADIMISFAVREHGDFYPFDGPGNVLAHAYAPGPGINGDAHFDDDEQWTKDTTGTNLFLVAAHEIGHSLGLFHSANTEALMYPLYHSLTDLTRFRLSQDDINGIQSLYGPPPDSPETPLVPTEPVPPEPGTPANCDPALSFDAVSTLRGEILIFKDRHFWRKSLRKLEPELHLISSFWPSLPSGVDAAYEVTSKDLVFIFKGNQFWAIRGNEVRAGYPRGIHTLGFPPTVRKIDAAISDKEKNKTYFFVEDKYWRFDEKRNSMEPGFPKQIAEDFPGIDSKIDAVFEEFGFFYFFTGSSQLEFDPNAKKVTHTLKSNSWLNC
Outline: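 ProMMP-3 was expressed in E. coli and folded from inclusion bodies. It was activated with 5 μg/mL chymotrypsin at 37 °C for 2 h, and chymotrypsin was then inactivated with 2 mM diisopropylfluorophosphate. Active concentration was set by N-TIMP-1 titration, with Knight fSSP or NFF-3 as substrate.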

[3] = target: Matrix metalloproteinase-9 (Homo sapiens) (UniProt P14780); experiment: Inhibition recombinant MMP9 at 100 uM; set-up: scale not given: the % may be the effect or the level left
Chain of Matrix metalloproteinase-9 (Homo sapiens) (P14780 whole entry): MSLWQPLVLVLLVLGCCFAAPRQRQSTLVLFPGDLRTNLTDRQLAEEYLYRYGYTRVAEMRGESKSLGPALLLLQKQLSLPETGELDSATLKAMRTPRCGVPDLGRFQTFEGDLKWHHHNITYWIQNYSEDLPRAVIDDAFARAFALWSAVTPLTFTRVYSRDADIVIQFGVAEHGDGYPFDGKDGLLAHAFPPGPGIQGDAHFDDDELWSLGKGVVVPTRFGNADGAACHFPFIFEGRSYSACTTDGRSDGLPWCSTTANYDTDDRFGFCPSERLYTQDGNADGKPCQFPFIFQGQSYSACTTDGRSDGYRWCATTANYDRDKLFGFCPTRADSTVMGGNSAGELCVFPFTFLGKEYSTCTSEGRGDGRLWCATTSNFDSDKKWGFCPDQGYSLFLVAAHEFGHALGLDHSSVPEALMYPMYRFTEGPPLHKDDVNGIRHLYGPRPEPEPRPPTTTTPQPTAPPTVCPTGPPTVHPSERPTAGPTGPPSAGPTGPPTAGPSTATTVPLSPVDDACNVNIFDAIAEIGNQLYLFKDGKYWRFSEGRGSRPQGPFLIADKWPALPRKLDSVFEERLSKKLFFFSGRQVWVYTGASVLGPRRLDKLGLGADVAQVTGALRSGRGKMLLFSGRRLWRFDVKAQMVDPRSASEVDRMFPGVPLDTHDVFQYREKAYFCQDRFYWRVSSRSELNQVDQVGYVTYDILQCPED
Outline: (§1)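 Pro-enzyme (MMP-8 expressed in CHO-K1 cells; MMP-9 recombinant) was activated with 1 mM APMA for 1 h at 37 °C. Active enzyme concentration was determined by titration with recombinant N-TIMP-1, using Knight fSSP or NFF-3 substrate.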

[4] = target: T1, Interstitial collagenase (Homo sapiens) (UniProt P03956); experiment: Inhibition recombinant MMP1 at 100 uM; set-up: scale not given: the % may be the effect or the level left
T1 sequence (whole entry): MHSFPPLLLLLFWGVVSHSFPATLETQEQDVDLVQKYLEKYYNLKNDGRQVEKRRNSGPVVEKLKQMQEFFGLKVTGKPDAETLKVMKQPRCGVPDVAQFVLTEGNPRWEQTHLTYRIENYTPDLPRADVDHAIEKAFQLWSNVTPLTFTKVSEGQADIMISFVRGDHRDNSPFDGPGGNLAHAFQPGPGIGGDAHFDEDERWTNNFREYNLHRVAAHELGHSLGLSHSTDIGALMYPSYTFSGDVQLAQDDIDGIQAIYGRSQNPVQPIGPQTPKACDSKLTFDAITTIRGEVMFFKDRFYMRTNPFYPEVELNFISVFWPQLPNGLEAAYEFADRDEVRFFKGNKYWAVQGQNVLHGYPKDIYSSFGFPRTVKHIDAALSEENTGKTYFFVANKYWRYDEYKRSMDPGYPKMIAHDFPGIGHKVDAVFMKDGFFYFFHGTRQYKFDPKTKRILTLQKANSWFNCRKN
Outline: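 Enzyme source: proMMP-1 expressed in E. coli and refolded from inclusion bodies. Activated with 1 mM APMA plus 0.1 equiv MMP-3(Δ248-460) for 6 h at 37 °C. The MMP-3 fragment was then removed by size-exclusion chromatography. Active enzyme was quantified by titration with recombinant N-TIMP-1, using Knight fSSP or NFF-3 as substrate.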

[5] = target: T2, Collagenase 3 (Homo sapiens, UniProt P45452); experiment: Activity of human recombinant MMP13; set-up: concentration or dose not given beside the values
Outline: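 Recombinant full-length human proMMP-13, activated with 1 mM APMA for 2 h at 37 °C and active-site titrated with N-TIMP-1. Run in 1536-well format in Tris·HCl pH 7.5, 100 mM NaCl, 10 mM CaCl2, 0.05% Brij-35, 0.3% DMSO. Triple-helical FRET substrate fTHP-15 (Mca/Dnp). Stopped with EDTA after 4 h at 25 °C; fluorescence read at ex 325/em 450 nm. Dose-response in triplicate, 10-point 1:3 dilutions from 40 μM; IC50 from four-parameter sigmoidal fit.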

[6] = target: Neutrophil collagenase (Homo sapiens) (UniProt P22894); experiment: Inhibition recombinant MMP8 expressed in CHO-K1 cells at 100 uM; type: cell-based; set-up: scale not given: the % may be the effect or the level left; outline: as §1
Chain of Neutrophil collagenase (Homo sapiens) (P22894 101-467 limits assumed): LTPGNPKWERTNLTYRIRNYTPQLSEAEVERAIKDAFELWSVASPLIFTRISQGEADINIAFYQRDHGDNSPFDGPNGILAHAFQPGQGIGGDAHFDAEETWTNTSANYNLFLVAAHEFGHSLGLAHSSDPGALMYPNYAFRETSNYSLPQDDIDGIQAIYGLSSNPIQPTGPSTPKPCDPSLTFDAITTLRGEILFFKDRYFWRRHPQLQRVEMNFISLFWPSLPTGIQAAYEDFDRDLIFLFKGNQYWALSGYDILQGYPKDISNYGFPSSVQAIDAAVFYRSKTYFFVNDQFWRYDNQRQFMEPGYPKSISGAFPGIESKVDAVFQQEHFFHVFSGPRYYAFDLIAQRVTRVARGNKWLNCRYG

[7] = target: 72 kDa type IV collagenase (Homo sapiens) (UniProt P08253); experiment: Inhibition recombinant MMP2 at 100 uM; set-up: scale not given: the % may be the effect or the level left
Chain of 72 kDa type IV collagenase (Homo sapiens) (P08253 110-660 limits assumed): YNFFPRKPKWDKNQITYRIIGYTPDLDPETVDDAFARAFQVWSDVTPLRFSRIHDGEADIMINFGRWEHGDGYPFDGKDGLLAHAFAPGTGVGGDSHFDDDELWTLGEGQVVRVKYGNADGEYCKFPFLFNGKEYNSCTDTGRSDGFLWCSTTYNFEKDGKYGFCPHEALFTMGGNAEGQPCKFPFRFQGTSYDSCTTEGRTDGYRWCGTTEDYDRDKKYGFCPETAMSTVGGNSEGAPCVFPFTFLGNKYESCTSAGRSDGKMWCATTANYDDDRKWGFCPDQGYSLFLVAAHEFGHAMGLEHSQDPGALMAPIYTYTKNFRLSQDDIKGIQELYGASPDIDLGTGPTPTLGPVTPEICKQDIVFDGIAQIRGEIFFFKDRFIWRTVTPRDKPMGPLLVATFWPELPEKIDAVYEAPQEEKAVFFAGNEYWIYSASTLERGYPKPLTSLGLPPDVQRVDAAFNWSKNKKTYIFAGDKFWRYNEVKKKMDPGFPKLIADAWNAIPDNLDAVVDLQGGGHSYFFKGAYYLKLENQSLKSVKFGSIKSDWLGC

[8] = target: T2, Collagenase 3; experiment: Inhibition of human recombinant MMP13 expressed in Escherichia coli

Chain of Macrophage metalloelastase (Homo sapiens) (P39900 106-470 limits assumed): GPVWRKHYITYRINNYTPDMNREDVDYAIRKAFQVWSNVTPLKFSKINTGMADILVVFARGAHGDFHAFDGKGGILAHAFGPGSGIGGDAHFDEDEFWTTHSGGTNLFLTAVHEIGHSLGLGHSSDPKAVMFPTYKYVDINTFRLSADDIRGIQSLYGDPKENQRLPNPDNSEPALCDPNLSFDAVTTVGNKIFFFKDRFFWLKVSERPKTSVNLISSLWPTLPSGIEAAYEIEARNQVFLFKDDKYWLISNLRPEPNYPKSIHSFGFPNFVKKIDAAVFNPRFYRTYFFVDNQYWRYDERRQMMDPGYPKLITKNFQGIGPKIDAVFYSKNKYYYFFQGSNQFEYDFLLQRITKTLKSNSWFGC

Row | SMILES | Activity [1] | Activity [2] | Activity [3] | Activity [4] | Activity [5] | Activity [6] | Activity [7] | IC50 [8]
1 | COc1cc(OC)cc(-c2nnc(Nc3nc4c(F)cccc4s3)o2)c1 | 64% | 95% | 75% | 96% | 35% | 36% | 73% | –
2 | CCCCCCOc1ccc(C(CC(=O)O)C(N)=O)cc1 (stereo unspecified) | 0% | 43% | 0% | 91% | 15% | 10% | 0% | –
3 | O=C1NC(=O)C(CCc2ccncc2)(C2CCCCC2)C(=O)N1 | 21% | 96% | 27% | 47% | 35% | 50% | 49% | –
4 | C=CCN1C(=O)/C(=C2/Sc3ccccc3N2CCCS(=O)(=O)O)SC1=S | 100% | 100% | 100% | 96% | 36% | 100% | 100% | –
5 | COc1ccc(CSc2nc(C)cc(O)n2)cc1 | 72% | 97% | 66% | 98% | 25% | 80% | 47% | –
6 | O=C(O)CCC(NS(=O)(=O)c1ccc(-c2ccccc2)cc1)C(=O)O (stereo unspecified) | 2% | 63% | 14% | 25% | 4% | 2% | 7% | 2.1 µM
7 | Oc1nc(SCc2ccc(Cl)cc2)nc2c1CCC2 | – | – | – | – | – | – | – | 10.3 µM
8 | Cc1nn(-c2ccccc2)c2sc(-c3nnc(S)o3)cc12 | 75% | 75% | 100% | 68% | 45% | 32% | 100% | 0.9 µM
9 | COc1ccc(C2C(C(C)=O)=C(C)N=c3s/c(=C\c4cc(C)n(C)c4C)c(=O)n32)c(OC)c1 (stereo unspecified) | – | – | – | – | – | – | – | > 40 µM
10 | O=C(CSCc1nc(O)n[nH]1)NCCOc1cccc(Oc2ccccc2)c1 | 33% | 96% | 27% | 85% | 35% | 34% | 19% | –
11 | COC(=O)c1ccc(CSc2nc(O)c3c(-c4cccs4)csc3n2)o1 | 92% | 92% | 100% | 93% | 42% | 94% | 100% | –
12 | O=C1NC(=O)C(CCc2ccncc2)(c2ccccc2)C(=O)N1 | 1% | 87% | 3% | 27% | 14% | 8% | 17% | –
13 | CCN1C(=O)/C(=C2/Sc3ccccc3N2CCCS(=O)(=O)O)SC1=S | 94% | 90% | 14% | 88% | 4% | 100% | 80% | –
14 | COc1cc(-n2nc(C)c3c2OC(N)=C(C#N)C3c2ccccc2)c(Cl)c(Br)c1O (stereo unspecified) | – | – | – | – | – | – | – | > 40 µM
15 | CCOC(=O)/C(C#N)=C1/C=Nc2ccccc2N1 | 100% | 96% | 99% | 94% | 62% | 80% | 100% | 3.4 µM
16 | CCOC(=O)C1CCCN(c2nc3ccccc3nc2C(C#N)C(=O)OCC)C1 (stereo unspecified) | – | – | – | – | – | – | – | 13.3 µM

From ChEMBL document CHEMBL1140992, “High throughput screening of potentially selective MMP-13 exosite inhibitors utilizing a triple-helical FRET substrate” (Bioorg Med Chem, 2009)
